Results on 12 compounds are retold here after ChEMBL document CHEMBL2439956, “Synthesis and biological evaluation of novel formyl-pyrazoles bearing coumarin moiety as potent antimicrobial and antioxidant agents” (2013).

Values after ≈ are worked out from the molar mass of the structure shown. Active and inactive are the calls of the source. The calls are words filed in the database; no cut-off is given here.

Test [1] deals with Radical scavenging activity. As to the kind of experiment: Antioxidant activity assessed as DPPH radical scavenging activity at 50 ug/ml relative to butylated hydroxytoluene. The class given is functional. The procedure, abridged:
(§1)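 DPPH radical scavenging assay with BHT as standard antioxidant. Samples were tested at five concentrations (10, 20, 30, 40 and 50 µg/mL) in triplicate, alongside a control at 0 µg/mL. Read-out is % radical scavenging, reported as mean ± SD.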
For orientation: Loss of DPPH colour is used to gauge radical scavenging.

Test [2] concerns Radical scavenging activity. The test can be described thus: Antioxidant activity assessed as DPPH radical scavenging activity at 40 ug/ml relative to butylated hydroxytoluene. The test is classed as functional. Summed up:
as §1

In test [3] the test system is Radical scavenging activity. As to the kind of experiment: Antioxidant activity assessed as DPPH radical scavenging activity at 30 ug/ml relative to butylated hydroxytoluene. The class given is functional. The procedure, abridged:
as §1

For test [4], the system named is Radical scavenging activity. As to the kind of experiment: Antioxidant activity assessed as DPPH radical scavenging activity at 20 ug/ml relative to butylated hydroxytoluene. The class given is functional. Summed up: as §1
In test [5] the test system is Radical scavenging activity. The test can be described thus: Antioxidant activity assessed as DPPH radical scavenging activity at 10 ug/ml relative to butylated hydroxytoluene. The class given is functional. Summed up: as §1
In test [6] the test system is Candida albicans. As to the kind of experiment: Antifungal activity against Candida albicans by broth dilution technique. The class given is functional. The procedure, abridged: (§2)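 Broth dilution technique; each MIC (µg/mL) is the mean of three determinations run in triplicate against the bacterial and fungal strains.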
For orientation: Dilution methods test growth across graded concentrations, often in twofold steps.

For test [7], the system named is Aspergillus flavus. As to the kind of experiment: Antifungal activity against Aspergillus flavus by broth dilution technique. The class given is functional. Summed up: as §2
Test [8] has as its system Aspergillus niger. As to the kind of experiment: Antifungal activity against Aspergillus niger by broth dilution technique. The class given is functional. Summed up:
as §2

Test [9] concerns Cryptococcus neoformans. As to the kind of experiment: Antifungal activity against Cryptococcus neoformans by broth dilution technique. The test is classed as functional. The procedure, abridged: as §2
Test [10] deals with Pseudomonas aeruginosa. The test can be described thus: Antibacterial activity against Pseudomonas aeruginosa by broth dilution technique. The test is classed as functional. Summed up: as §2
Test [11] concerns Escherichia coli. As to the kind of experiment: Antibacterial activity against Escherichia coli by broth dilution technique. The class given is functional. Summed up:
as §2

The test system of test [12] is Streptococcus pyogenes. The test can be described thus: Antibacterial activity against Streptococcus pyogenes by broth dilution technique. The test is classed as functional. Summed up: as §2
Test [13] concerns Staphylococcus aureus. As to the kind of experiment: Antibacterial activity against Staphylococcus aureus by broth dilution technique. The class given is functional. The procedure, abridged: as §2
Test [14] relates to Escherichia coli. As to the kind of experiment: Antibacterial activity against Escherichia coli at 200 ug/ml by broth dilution technique. The test is classed as functional, organism-based.
For test [15], the system named is Streptococcus pyogenes. As to the kind of experiment: Antibacterial activity against Streptococcus pyogenes at 200 ug/ml by broth dilution technique. The class given is functional, organism-based.
The test system of test [16] is Candida albicans. The test can be described thus: Antifungal activity against Candida albicans at 200 ug/ml by broth dilution technique. The test is classed as functional, organism-based.
In test [17] the test system is Aspergillus flavus. The test can be described thus: Antifungal activity against Aspergillus flavus at 200 ug/ml by broth dilution technique. The test is classed as functional, organism-based.

As to `COc1ccccc1-n1cc(C=O)c(-c2c(O)ccc3c(C)cc(=O)oc23)n1`, the Activity in test [1] was determined as 17.4%; in [2] it was 15.6%; in [3], 13.3%; in test [4], 12%; in test [5], 11.1%. Besides, the MIC (usually the lowest concentration found to suppress growth) in test [6] turned out to be 50 µg/mL (≈ 133 µM); in test [7], 25 µg/mL (≈ 66.4 µM); in [8], 50 µg/mL (≈ 133 µM); in [9] it was 25 µg/mL (≈ 66.4 µM); in test [10], 25 µg/mL (≈ 66.4 µM); in [11], 75 µg/mL (≈ 199 µM). The values for the MIC in test [12] and in [13] were 50 µg/mL (≈ 133 µM) and 30 µg/mL (≈ 79.7 µM), respectively.

As to `O=C(O)c1cn(C2CC2)c2cc(N3CCNCC3)c(F)cc2c1=O` [CIPROFLOXACIN], the minimum inhibitory concentration (MIC) turned out to be 25 µg/mL (≈ 75.4 µM) in test [11] and 50 µg/mL (≈ 151 µM) in [12].

As for `C/C(=N/Nc1ccc([N+](=O)[O-])cc1[N+](=O)[O-])c1c(O)ccc2c(C)cc(=O)oc12`, the MIC result in test [6], in test [7], in [8], in test [9], in test [10] and in [11] was “inactive” throughout. The results for the MIC in [12] and in test [13] were 75 µg/mL (≈ 188 µM) and 50 µg/mL (≈ 126 µM), respectively.

Regarding `COc1ccccc1N/N=C(/C)c1c(O)ccc2c(C)cc(=O)oc12`, the MIC in [6] came to 30 µg/mL (≈ 88.7 µM); in test [7], 40 µg/mL (≈ 118 µM); in test [8] it was 50 µg/mL (≈ 148 µM); in [9], 40 µg/mL (≈ 118 µM); in [11], 50 µg/mL (≈ 148 µM); in test [12], 60 µg/mL (≈ 177 µM). Besides, 30 µg/mL (≈ 88.7 µM) was the least that counted as inhibitory in test [13] (MIC). Besides, in [10], the MIC entry is “inactive”.

`C/C(=N/Nc1ccccc1)c1c(O)ccc2c(C)cc(=O)oc12`: the result in test [14] and in test [15] was inactive. The MIC in [6] stood at 50 µg/mL (≈ 162 µM); in test [7], 75 µg/mL (≈ 243 µM); in test [8], 75 µg/mL (≈ 243 µM); in [9] it was 50 µg/mL (≈ 162 µM); in [10], 25 µg/mL (≈ 81.1 µM); in [13], 40 µg/mL (≈ 130 µM). For the same compound, the MIC entry in test [11] and in [12] was “inactive” each time.

Regarding `Cc1cc(=O)oc2c(-c3nn(-c4ccc([N+](=O)[O-])cc4[N+](=O)[O-])cc3C=O)c(O)ccc12`, the Activity in test [1] was determined as 56%; in test [2], 51.1%; in [3], 47.1%; in test [4], 41.9%; in test [5] it was 34.7%. The MIC entry in test [6], in test [7], in [8] and in test [9] was “inactive” in each case. Further, the MIC in test [10] was 20 µg/mL (≈ 45.8 µM); in test [11], 40 µg/mL (≈ 91.7 µM); in test [12] it was 75 µg/mL (≈ 172 µM); in test [13], 40 µg/mL (≈ 91.7 µM).

For the compound `C[C@@H]1[C@H](O)[C@@H](C)/C=C/C=C/C=C/C=C/C=C/C=C/C=C/[C@H](O[C@@H]2O[C@H](C)[C@@H](O)[C@H](N)[C@@H]2O)C[C@@H]2O[C@](O)(C[C@@H](O)C[C@@H](O)[C@H](O)CC[C@@H](O)C[C@@H](O)CC(=O)O[C@H]1C)C[C@H](O)[C@H]2C(=O)O` [AMPHOTERICIN B], the MIC in test [6] amounted to 25 µg/mL (≈ 27.1 µM); in test [7], 50 µg/mL (≈ 54.1 µM); in [8] it was 50 µg/mL (≈ 54.1 µM); in test [9], 25 µg/mL (≈ 27.1 µM).

As to `Cc1cc(=O)oc2c(-c3nn(-c4ccccc4)cc3C=O)c(O)ccc12`, the Activity came out at 57.8% in [1]; 50.1% in [2]; 46.4% in test [3]; 42.1% in [4]; 39.4% in [5]. For the same compound, the result in test [16] and in test [17] was inactive. In addition, the MIC amounted to 100 µg/mL (≈ 289 µM) in [8], 50 µg/mL (≈ 144 µM) in [9], 50 µg/mL (≈ 144 µM) in [10] and 30 µg/mL (≈ 86.6 µM) in test [11]. Besides, the MIC entry in test [12] and in test [13] was “inactive” in each case.

For the compound `Cc1ccccc1-n1cc(C=O)c(-c2c(O)ccc3c(C)cc(=O)oc23)n1`, the Activity in test [1] was found to be 17.1%; in test [2], 15.1%; in test [3] it was 14.1%; in test [4], 13.8%; in [5], 12.8%. The outcome in test [16] and in test [17] was inactive. The minimal inhibitory concentration (MIC) was 60 µg/mL (≈ 166 µM) in [8]; 30 µg/mL (≈ 83.2 µM) in test [9]; 50 µg/mL (≈ 139 µM) in [10]; 40 µg/mL (≈ 111 µM) in [11]; 50 µg/mL (≈ 139 µM) in test [12]; 30 µg/mL (≈ 83.2 µM) in test [13].

On to `Cc1cc(=O)oc2c(-c3nn(-c4ccc(Cl)cc4)cc3C=O)c(O)ccc12`, for which the Activity in test [1] was determined as 69.3%; in test [2], 63.9%; in [3], 58.1%; in test [4], 53.3%; in test [5] it was 48.9%. Besides, the MIC was 25 µg/mL (≈ 65.7 µM) in test [6]; 60 µg/mL (≈ 158 µM) in test [7]; 40 µg/mL (≈ 105 µM) in test [8]; 15 µg/mL (≈ 39.4 µM) in test [9]; 15 µg/mL (≈ 39.4 µM) in test [10]; 30 µg/mL (≈ 78.8 µM) in [11]. The minimal inhibitory concentration (MIC) in [12] worked out at 35 µg/mL (≈ 91.9 µM); in [13] it was 15 µg/mL (≈ 39.4 µM).

In the case of `C/C(=N/Nc1ccccc1C)c1c(O)ccc2c(C)cc(=O)oc12`, the outcome in test [16] and in test [17] was inactive. The MIC in test [8] is 75 µg/mL (≈ 233 µM); in test [9], 40 µg/mL (≈ 124 µM); in test [10], 100 µg/mL (≈ 310 µM); in test [11], 75 µg/mL (≈ 233 µM); in test [12], 50 µg/mL (≈ 155 µM); in test [13], 40 µg/mL (≈ 124 µM).

Take `C/C(=N/Nc1ccc(Cl)cc1)c1c(O)ccc2c(C)cc(=O)oc12`: the MIC in test [6] is 30 µg/mL (≈ 87.5 µM); in test [7], 50 µg/mL (≈ 146 µM); in test [8], 60 µg/mL (≈ 175 µM); in test [9], 25 µg/mL (≈ 72.9 µM); in test [10], 25 µg/mL (≈ 72.9 µM); in test [11], 50 µg/mL (≈ 146 µM). The MIC is 50 µg/mL (≈ 146 µM) in test [12] and 20 µg/mL (≈ 58.3 µM) in test [13].
